We go through five molecules from article PMC8821119 (Clinical breast cancer, 2021).

Molecules are shown by their SMILES. Several values for one entry are separate records, joined by “and”; a condition that tells them apart may be missing. Equal values may be shown once.

Data set [1] has as its system PKCα-overexpressing, Notch4-positive ER+ cells. The conditions noted are these: reverses endocrine resistance; cited from earlier work.
Data set [2] relates to HER2-enriched breast cancer. To be noted: cited from earlier work.
In data set [3] the test system is ER+ metastatic breast cancer. In words: Phase Ib trial: clinical response. The class given is in vivo, human. The conditions noted are these: RO4929097 with exemestane.
Data set [4] has as its system T47D:PKCα cells. In words: Secondary mammosphere formation assay. The class given is cell-based. To be noted: 7 days. The essentials:
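T47D cells electroporated with a PKCα plasmid; G418-resistant clone F2 was chosen for PKCα overexpression on Western blot and STR-authenticated as T47D. Secondary mammosphere cultures were treated with test compound (30 nM), alone or with a γ-secretase inhibitor (5 μM), at pilot-chosen concentrations. Mammospheres counted after 7 days; 3 independent experiments, mean ± standard deviation.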

The nature of data set [5]: clinical. To be noted: human, in vivo.
Data set [6] has as its system plasma protein. The conditions noted are these: cited from earlier work.
Data set [7] deals with Notch1 cleavage. The conditions noted are these: cited from earlier work.
The subject of data set [8] is patients with ER+ metastatic breast cancer. Details: species or system human. To be noted: in vivo.
The test system of data set [9] is early stage ERα+ breast cancer patients. The conditions noted are these: short-term MK0752 added to letrozole or tamoxifen, neo-adjuvant; cited from earlier work.

In general, AUC(0-t) refers to exposure summed from dosing to a finite time, without extrapolation to infinity. Low readings indicate low exposure, high ones high exposure. What is called Cmax is the maximum level reached in the sampled fluid or tissue. By Tmax is commonly meant the time at which the peak concentration occurs. Broadly, the half-life is how long it takes for the measured level to halve. Read a low half-life as rapid decline. For orientation: IC50 means the point on the concentration scale where inhibition reaches its midpoint.

For `O=S1(=O)N[C@@]2(CN1CC(F)(F)F)[C@@H]1CC[C@H]2Cc2ccc(/C=C/CN3CCC(C(F)(F)F)CC3)cc2C1` [MRK003], the “Tumor response and toxicity” value in [1] was “causes tumor regression without significant toxicity”. Besides, the “Effect on tumor volume” value in data set [2] (MRK003 alone) was “virtually no effect on tumor volume”. The Tumor recurrence result in data set [2] (MRK003 in combination with trastuzumab) is on record as “abrogated tumor recurrence”.

In the case of `CC(C)(C(=O)NCC(F)(F)C(F)(F)F)C(=O)N[C@@H]1C(=O)Nc2ccccc2-c2ccccc21` [RO4929097], in data set [3], the “Complete responses (CR)” value is “No complete responses”, the “Patients with stable disease for ≥ 6 months” value is recorded as “Twenty” and the “Total clinical benefit rate (CR+PR+SD ≥ 6 months)” value is 20%. Further, in [3] (14 evaluable patients), the “Partial response (PR), number of patients” value was “one”; the “Progressive disease, number of patients” value was 7 and 6; the “Stable disease (SD), number of patients” value is 6 and 7. Further, the “Estimated overall survival (OS) at 6 months” value in [3] (interval 60–100%) was 79%. Moreover, in data set [4] (RO4929097 alone (5 μM)), the Mammosphere numbers result is reported as “significantly decreased mammosphere numbers”. Further, the “Drug levels six days after dosing” value in [5] was “nearly unquantifiable levels”. Besides, in [5] (po, 20 mg), the AUC(0-t) worked out at 4550 ng·h/mL, the “Clearance mean (±st dev)” value is on record as 2.3 (±1.5) L/hr, the peak level (Cmax) was 266 ng/mL and the time to peak (Tmax) is 3 h. In data set [5] (po, 20 mg), this molecule gave a half-life of 1560 min. For the same molecule, in [5] (po, 30 mg), the AUC(0-t) amounted to 7710 ng·h/mL, the “Clearance mean (±st dev)” value is 2.1 (±0.3) L/hr, the maximum concentration (Cmax) stood at 1050 ng/mL and the Tmax is 0.5 h. This molecule also showed a half-life in [5] (po, 30 mg) of 1240 min. In [5] (po, 45 mg), the exposure AUC(0-t) is 10400 ng·h/mL, the “Clearance mean (±st dev)” value is listed as 2.8 (±2.2) L/hr, the highest level (Cmax) was 1110 ng/mL and the “Tmax mean (range)” value is 1.5 (1–2) hr. This molecule had a half-life in data set [5] (po, 45 mg) of 1390 min. Also, in data set [5] (po, 90 mg), the AUC(0-t) was determined as 21100 ng·h/mL, the “Clearance mean (±st dev)” value amounted to 2.8 L/h, the concentration peaked (Cmax) at 2080 ng/mL and the time of peak concentration (Tmax) was determined as 4.3 h. In addition, the half-life in [5] (po, 90 mg) was 816 min. In data set [5] (po, 140 mg), the exposure AUC(0-t) is 19700 ng·h/mL, the “Clearance mean (±st dev)” value is 2.6 (±0.2) L/hr, the Cmax was determined as 1330 ng/mL and the half-life is 2000 min. In addition, the Plasma protein binding result in data set [6] was “highly plasma protein-bound”. Also, the “IC50s observed by the authors earlier” value in data set [7] is on record as “nanomolar range”. Besides, the half-inhibitory concentration (IC50) in data set [7] (read-out: in vitro IC50 in cell-based assays for Notch1 cleavage) was 5 nM. Moreover, the “Dose-Limiting Toxicity (DLT) observed” value in data set [8] was “Rash”.

Regarding `O=C(O)CC[C@H]1CC[C@@](c2cc(F)ccc2F)(S(=O)(=O)c2ccc(Cl)cc2)CC1` [MK0752], in [9], the “Ki67 expression in tumors” value is reported as “significantly affected Ki67 expression” and the Toxicity entry is “no significant toxicity”.

As for `C=C1C[C@@H]2[C@H](CC[C@]3(C)C(=O)CC[C@@H]23)[C@@]2(C)C=CC(=O)C=C12` [exemestane, reference compound], the Protein-bound in data set [6] is 90%.

For `C[C@]12CC[C@@H]3c4ccc(O)cc4C[C@@H](CCCCCCCCC[S+]([O-])CCCC(F)(F)C(F)(F)F)[C@H]3[C@@H]1CC[C@@H]2O` (some centres unmarked) [fulvestrant, reference compound], the “Mammosphere sensitivity to single agent” value in data set [4] (fulvestrant alone (30 nM)) is listed as “partially sensitive”.
